Data published in ChEMBL document CHEMBL1126893, “Synthesis and CLOGP correlation of imidooxy anticonvulsants” (J Med Chem, 1993).

Assays:
Mus musculus [1] = assay: Time of peak effect of activity of compound was measured by both MES and sc Met test in mice; assay type: functional
Outline: (§1)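 Phase II quantification in mice after ip dosing. ED50 (scMet or MES) measured at the time of peak effect. TD50 (rotorod neurologic deficit) measured at the time of peak neurologic deficit. Medians and 95% confidence limits by the Litchfield-Wilcoxon method. Protective index = TD50/ED50. Time of peak effect determined in the MES or scMet test.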

Rattus norvegicus = assay: Effective dose was measured in rat by maximal electroshock method by ip administration; assay type: functional
Mus musculus [2] = assay: Time of peak effect of toxicity of compound was measured by both MES and sc Met test in mice; assay type: functional; outline: as §1
Mus musculus [3] = assay: Effective dose was measured in mouse by maximal electroshock method by ip administration; assay type: functional; outline: as §1
Mus musculus [4] = species on record: Mus musculus; assay: animal or person
Mus musculus [5] = assay: Anticonvulsant activity was measured by maximal electroshock test on mice at 0.25 hr at the dose of 100 mg/kg; number of animals protected/number of animals tested 2/2; assay type: functional
Mus musculus [6] = assay: Anticonvulsant activity was measured by subcutaneous pentylenetetrazole test on mice at 0.25 hr at the dose of 100 mg/kg; number of animals protected/number of animals tested 2/2; assay type: functional
Mus musculus [7] = assay: Anticonvulsant activity was measured by subcutaneous pentylenetetrazole test on mice at 4 hr at the dose of 300 mg/kg; number of animals protected/number of animals tested 0/1; assay type: functional
Mus musculus [8] = assay: Anticonvulsant activity was measured by subcutaneous pentylenetetrazole test on mice at 1 hr at the dose of 100 mg/kg; number of animals protected/number of animals tested 0/2; assay type: functional
Mus musculus [9] = assay: Anticonvulsant activity was measured by rotarod toxicity test on mice at 0.25 hr at the dose of 100 mg/kg; number of animals protected/number of animals tested 0/4; assay type: functional
Mus musculus [10] = assay: Anticonvulsant activity was measured by subcutaneous pentylenetetrazole test on mice at 30 min at the dose of 300 mg/kg; number of animals protected/number of animals tested 1/1; assay type: functional
Mus musculus [11] = species on record: Mus musculus; assay: Protective index (TD50/ED50) value in MES test in mice; assay type: functional
Mus musculus [12] = assay: Anticonvulsant activity was measured by rotarod toxicity test on mice at 1 hr at the dose of 100 mg/kg; number of animals protected/number of animals tested 0/4; assay type: functional
Mus musculus [13] = assay: Anticonvulsant activity was measured by rotarod toxicity test on mice at 30 min at the dose of 300 mg/kg; number of animals protected/number of animals tested 4/4; assay type: functional
Mus musculus [14] = assay: Anticonvulsant activity was measured by maximal electroshock test on mice at 30 min at the dose of 300 mg/kg; number of animals protected/number of animals tested 1/1; assay type: functional
Mus musculus [15] = assay: Anticonvulsant activity was measured by rotarod toxicity test on mice at 4 h at the dose of 300 mg/kg; number of animals protected/number of animals tested 0/2; assay type: functional
Mus musculus [16] = species on record: Mus musculus; assay: Protective index (TD50/ED50) value in scMET test in mice; assay type: functional; outline: as §1
Mus musculus [17] = assay: Anticonvulsant activity was measured by maximal electroshock test on mice at 4 h at the dose of 300 mg/kg; number of animals protected/number of animals tested 0/1; assay type: functional
Mus musculus [18] = assay: Anticonvulsant activity was measured by subcutaneous maximal electroshock test on mice at 1 hr at the dose of 100 mg/kg; number of animals protected/number of animals tested 1/2; assay type: functional
Mus musculus [19] = assay: Anticonvulsant activity was measured by maximal electroshock test on mice at 2 hr at the dose of 50 mg/kg; number of animals protected/number of animals tested, 2/4; assay type: functional
Mus musculus [20] = assay: Anticonvulsant activity was measured by subcutaneous pentylenetetrazole test on mice at 30 min at the dose of 300 mg/kg; number of animals protected/number of animals tested, 1/1; assay type: functional
Mus musculus [21] = assay: Anticonvulsant activity was measured by rotarod toxicity test on mice at 2 hr at the dose of 50 mg/kg; number of animals protected/number of animals tested, 0/4; assay type: functional
Mus musculus [22] = assay: Anticonvulsant activity was measured by maximal electroshock test on mice at 0.25 hr at the dose of 50 mg/kg; number of animals protected/number of animals tested, 0/4; assay type: functional
Mus musculus [23] = assay: Anticonvulsant activity was measured by maximal electroshock test on mice at 30 min at the dose of 100 mg/kg; number of animals protected/number of animals tested, 2/3; assay type: functional
Mus musculus [24] = assay: Anticonvulsant activity was measured by rotarod toxicity test on mice at 4 hr at the dose of 300 mg/kg; number of animals protected/number of animals tested, 0/2; assay type: functional
Mus musculus [25] = assay: Anticonvulsant activity was measured by subcutaneous pentylenetetrazole test on mice at 30 min at the dose of 100 mg/kg; number of animals protected/number of animals tested, 0/1; assay type: functional
Mus musculus [26] = assay: Anticonvulsant activity was measured by rotarod toxicity test on mice at 1 hr at the dose of 50 mg/kg; number of animals protected/number of animals tested, 0/4; assay type: functional
Mus musculus [27] = assay: Anticonvulsant activity was measured by rotarod toxicity test on mice at 30 min at the dose of 300 mg/kg; number of animals protected/number of animals tested, 4/4; assay type: functional
Mus musculus [28] = assay: Anticonvulsant activity was measured by rotarod toxicity teston mice at 0.50 hr at the dose of 50 mg/kg; number of animals protected/number of animals tested, 0/4; assay type: functional
Mus musculus [29] = assay: Anticonvulsant activity was measured by maximal electroshock test on mice at 050 hr at the dose of 50 mg/kg; number of animals protected/number of animals tested, 1/4; assay type: functional
Mus musculus [30] = assay: Anticonvulsant activity was measured by rotarod toxicity test on mice at 4 hr at the dose of 50 mg/kg; number of animals protected/number of animals tested, 0/4; assay type: functional
Mus musculus [31] = assay: Anticonvulsant activity was measured by rotarod toxicity test on mice at 4 hr at the dose of 100 mg/kg; number of animals protected/number of animals tested, 0/4; assay type: functional
Mus musculus [32] = assay: Anticonvulsant activity was measured by maximal electroshock test on mice at 4 hr at the dose of 300 mg/kg; number of animals protected/number of animals tested, 0/1; assay type: functional
Mus musculus [33] = assay: Anticonvulsant activity was measured by maximal electroshock test on mice at 30 min at the dose of 300 mg/kg; number of animals protected/number of animals tested, 1/1; assay type: functional
Mus musculus [34] = assay: Anticonvulsant activity was measured by maximal electroshock test on mice at 4 hr at the dose of 50 mg/kg; number of animals protected/number of animals tested, 0/4; assay type: functional
Mus musculus [35] = assay: Anticonvulsant activity was measured by rotarod toxicity teston mice at 0.25 hr at the dose of 50 mg/kg; number of animals protected/number of animals tested, 0/4; assay type: functional
Mus musculus [36] = assay: Anticonvulsant activity was measured by maximal electroshock test on mice at 4 hr at the dose of 100 mg/kg; number of animals protected/number of animals tested, 0/3; assay type: functional
Mus musculus [37] = assay: Anticonvulsant activity was measured by maximal electroshock test on mice at 1 hr at the dose of 50 mg/kg; number of animals protected/number of animals tested, 1/4; assay type: functional
Mus musculus [38] = assay: Anticonvulsant activity was measured by subcutaneous pentylenetetrazole test on mice at 4 hr at the dose of 100 mg/kg; number of animals protected/number of animals tested, 0/1; assay type: functional
Mus musculus [39] = assay: Anticonvulsant activity was measured by subcutaneous pentylenetetrazole test on mice at 4 h at the dose of 300 mg/kg; number of animals protected/number of animals tested, 0/1; assay type: functional
Mus musculus [40] = assay: Anticonvulsant activity was measured by rotarod toxicity test on mice at 30 min at the dose of 100 mg/kg; number of animals protected/number of animals tested, 0/8; assay type: functional
Mus musculus [41] = assay: Anticonvulsant activity was measured by maximal electroshock test on mice at 050 hr at the dose of 50 mg/kg; number of animals protected/number of animals tested, 0/4; assay type: functional
Mus musculus [42] = assay: Anticonvulsant activity was measured by maximal electroshock test on mice at 2 hr at the dose of 50 mg/kg; number of animals protected/number of animals tested, 1/4; assay type: functional
Mus musculus [43] = assay: Anticonvulsant activity was measured by maximal electroshock test on mice at 30 min at the dose of 100 mg/kg; number of animals protected/number of animals tested, 0/3; assay type: functional
Mus musculus [44] = assay: Anticonvulsant activity was measured by maximal electroshock test on mice at 1 hr at the dose of 50 mg/kg; number of animals protected/number of animals tested, 0/4; assay type: functional
Mus musculus [45] = assay: Anticonvulsant activity was measured by subcutaneous pentylenetetrazole test on mice at 30 min at the dose of 300 mg/kg; number of animals protected/number of animals tested, 0/1; assay type: functional
Mus musculus [46] = assay: Anticonvulsant activity was measured by rotarod toxicity teston mice at 0.25 hr at the dose of 100 mg/kg; number of animals protected/number of animals tested 0/2; assay type: functional
Mus musculus [47] = assay: Anticonvulsant activity was measured by maximal electroshock test on mice at 0.25 hr at the dose of 100 mg/kg; number of animals protected/number of animals tested 0/2; assay type: functional
Mus musculus [48] = assay: Effective dose was measured in mouse by subcutaneous pentylenetetrazole method by ip administration.; assay type: functional; outline: as §1
Mus musculus [49] = assay: Anticonvulsant activity was measured by rotarod toxicity test on mice at 30 min at the dose of 300 mg/kg; number of animals protected/number of animals tested 0/4; assay type: functional
Mus musculus [50] = assay: Anticonvulsant activity was measured by rotarod toxicity test on mice at 1 hr at the dose of 100 mg/kg; number of animals protected/number of animals tested, 0/2; assay type: functional
Mus musculus [51] = assay: Effective dose was measured in mouse by maximal electroshock method by ip administration.; assay type: functional; outline: as §1

CCC1(C)CC(=O)NC1=O (centres undefined) [ETHOSUXIMIDE]
TPE (Mus musculus [1]): 0.5 toxicity | ED50 (Rattus norvegicus): > 1000 mg/kg | TPE (Mus musculus [2]): 0.5

NC(=O)N1c2ccccc2C=Cc2ccccc21 [CARBAMAZEPINE]
ED50 (Mus musculus [3]): 8.8 mg/kg | TPE (Mus musculus [1]): 0.25 | TPE (Mus musculus [2]): 0.25

CCCC(CCC)C(=O)O [VALPROIC ACID]
ED50 (Mus musculus [4]): 149 mg/kg | TPE (Mus musculus [1]): 0.25 toxicity | TPE (Mus musculus [2]): 0.25

O=C1CC2(CCCC2)C(=O)N1OCc1ccccc1Br
Ratio (Mus musculus [5]): 2 | Ratio (Mus musculus [6]): 2 | Ratio (Mus musculus [7]): 0 | Ratio (Mus musculus [8]): 0 | Ratio (Mus musculus [9]): 0 | TPE (Mus musculus [1]): 0.25 | Ratio (Mus musculus [10]): 1 | PI (Mus musculus [11]): 2.3 | Ratio (Mus musculus [12]): 0 | Ratio (Mus musculus [13]): 4 | Ratio (Mus musculus [14]): 1 | Ratio (Mus musculus [15]): 0 | PI (Mus musculus [16]): 1.7 | Ratio (Mus musculus [17]): 0 | TPE (Mus musculus [2]): 0.25 | Ratio (Mus musculus [18]): 1

O=C1CC2(CCCC2)C(=O)N1OCc1ccccc1F
Ratio (Mus musculus [19]): 2 | Ratio (Mus musculus [20]): 1 | Ratio (Mus musculus [21]): 0 | Ratio (Mus musculus [22]): 0 | Ratio (Mus musculus [23]): 2 | Ratio (Mus musculus [24]): 0 | Ratio (Mus musculus [25]): 0 | Ratio (Mus musculus [26]): 0 | Ratio (Mus musculus [27]): 4 | Ratio (Mus musculus [28]): 0 | Ratio (Mus musculus [29]): 1 | Ratio (Mus musculus [30]): 0 | Ratio (Mus musculus [31]): 0 | Ratio (Mus musculus [32]): 0 | Ratio (Mus musculus [33]): 1 | Ratio (Mus musculus [34]): 0 | Ratio (Mus musculus [35]): 0 | Ratio (Mus musculus [36]): 0 | Ratio (Mus musculus [37]): 1 | Ratio (Mus musculus [38]): 0 | Ratio (Mus musculus [39]): 0 | Ratio (Mus musculus [40]): 0

O=C1CC2(CCCC2)C(=O)N1OCc1ccccc1Cl
Ratio (Mus musculus [21]): 0 | Ratio (Mus musculus [22]): 0 | Ratio (Mus musculus [41]): 0 | Ratio (Mus musculus [24]): 0 | Ratio (Mus musculus [25]): 0 | Ratio (Mus musculus [26]): 0 | Ratio (Mus musculus [27]): 4 | Ratio (Mus musculus [28]): 0 | Ratio (Mus musculus [30]): 0 | Ratio (Mus musculus [42]): 1 | Ratio (Mus musculus [31]): 0 | Ratio (Mus musculus [43]): 0 | Ratio (Mus musculus [44]): 0 | Ratio (Mus musculus [32]): 0 | Ratio (Mus musculus [33]): 1 | Ratio (Mus musculus [34]): 0 | Ratio (Mus musculus [35]): 0 | Ratio (Mus musculus [36]): 0 | Ratio (Mus musculus [38]): 0 | Ratio (Mus musculus [39]): 0 | Ratio (Mus musculus [40]): 0 | Ratio (Mus musculus [45]): 0

O=C1CC2(CCCC2)C(=O)N1OCc1ccc(C(F)(F)F)cc1
Ratio (Mus musculus [46]): 0 | Ratio (Mus musculus [47]): 0 | ED50 (Mus musculus [48]): 300 mg/kg | Ratio (Mus musculus [7]): 0 | Ratio (Mus musculus [49]): 0 | TPE (Mus musculus [1]): 2 | Ratio (Mus musculus [10]): 1 | Ratio (Mus musculus [50]): 0 | PI (Mus musculus [11]): >1.7 | Ratio (Mus musculus [14]): 1 | ED50 (Mus musculus [51]): 300 mg/kg | Ratio (Mus musculus [15]): 0 | PI (Mus musculus [16]): >1.7 | Ratio (Mus musculus [17]): 0 | TPE (Mus musculus [2]): 0.25
